{"source": "ChEMBL document CHEMBL5329152", "about": "“Synthesis and anti-hepatocellular carcinoma evaluation of salicylic acid-modified indole trimethoxy flavonoid derivatives” (RSC Med Chem, 2023)", "key": {"[1]": {"test_system": "HGC-27", "assay": "Antiproliferative activity against human HGC-27 cells assessed as inhibition of cell proliferation incubated for 48 hrs by MTT assay", "type": "functional, cell-based", "conditions": "HGC-27, 48 h", "outline": "(§1)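 Cells seeded at 5×10^3 per well, left overnight, then given fresh medium with drug at 128, 64, 32, 16, 8, 4, 2 and 1 μM. Kept 48 h at 37 °C under 5% CO₂. Positive controls were CA4, […] and 5-FU. Read by MTT staining with absorbance at 490 nm, and IC₅₀ calculated from it.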"}, "[2]": {"test_system": "HepG2", "assay": "Antiproliferative activity against human HepG2 cells assessed as inhibition of cell proliferation incubated for 48 hrs by MTT assay", "type": "functional, cell-based", "conditions": "HepG2, 48 h", "outline": "as §1"}, "[3]": {"test_system": "MDA-MB-231", "assay": "Antiproliferative activity against human MDA-MB-231 cells assessed as inhibition of cell proliferation incubated for 48 hrs by MTT assay", "type": "functional, cell-based", "conditions": "MDA-MB-231, 48 h", "outline": "as §1"}, "[4]": {"test_system": "SMMC-7721", "assay": "Antiproliferative activity against human SMMC-7721 cells assessed as inhibition of cell proliferation incubated for 48 hrs by MTT assay", "type": "functional, cell-based", "conditions": "SMMC-7721, 48 h", "outline": "as §1"}, "[5]": {"test_system": "SMMC-7721", "assay": "Inhibition of colony formation in human SMMC-7721 cells assessed as decrease in number of living cells incubated after 10 days by crystal violet based assay", "type": "functional, cell-based", "conditions": "dose 1.5-6 µM, time 10.0 day", "outline": "(§2)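 Seeded at 1.5×10^3 cells per well in 6-well plates and grown 24 h. Given drug at 0, 1.5, 3 or 6 μM for 10 days, with medium renewed every 48 h. On day 11 washed with PBS, fixed 15 min in 4% paraformaldehyde, stained 15 min with 0.1% crystal violet, then dried and photographed.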"}, "[6]": {"test_system": "SMMC-7721", "assay": "Inhibition of colony formation in human SMMC-7721 cells assessed as complete inhibition in cell growth incubated at 6 uM after 10 days by crystal violet based assay", "type": "functional", "conditions": "time 10.0 day", "outline": "as §2"}, "[7]": {"test_system": "SMMC-7721", "assay": "Inhibition of colony formation in human SMMC-7721 cells incubated at 6 uM after 10 days by crystal violet based assay", "type": "functional, cell-based", "conditions": "time 10.0 day", "outline": "as §2"}, "[8]": {"test_system": "SMMC-7721", "assay": "Induction of apoptosis in human SMMC-7721 cells assessed as viable cells at 1.5 uM incubated for 48 hrs by AnnexinV-FITC/PI staining based flow cytometry (Rvb =93.6 %)", "type": "functional", "conditions": "read-out: Activity"}, "[9]": {"test_system": "SMMC-7721", "assay": "Induction of apoptosis in human SMMC-7721 cells assessed as early apoptotic cells at 1.5 uM incubated for 48 hrs by AnnexinV-FITC/PI staining based flow cytometry (Rvb =0.739 %)", "type": "functional"}, "[10]": {"test_system": "SMMC-7721", "assay": "Induction of apoptosis in human SMMC-7721 cells assessed as late apoptotic cells at 1.5 uM incubated for 48 hrs by AnnexinV-FITC/PI staining based flow cytometry (Rvb =3.17 %)", "type": "functional"}, "[11]": {"test_system": "SMMC-7721", "assay": "Induction of apoptosis in human SMMC-7721 cells assessed as viable cells at 3 uM incubated for 48 hrs by AnnexinV-FITC/PI staining based flow cytometry (Rvb =93.6 %)", "type": "functional", "conditions": "read-out: Activity"}, "[12]": {"test_system": "SMMC-7721", "assay": "Induction of apoptosis in human SMMC-7721 cells assessed as necrotic cells at 3 uM incubated for 48 hrs by AnnexinV-FITC/PI staining based flow cytometry (Rvb =2.51 %)", "type": "functional"}, "[13]": {"test_system": "SMMC-7721", "assay": "Induction of apoptosis in human SMMC-7721 cells assessed as viable cells at 6 uM incubated for 48 hrs by AnnexinV-FITC/PI staining based flow cytometry (Rvb =93.6 %)", "type": "functional", "conditions": "read-out: Activity"}, "[14]": {"test_system": "SMMC-7721", "assay": "Induction of apoptosis in human SMMC-7721 cells at 6 uM incubated for 48 hrs by AnnexinV-FITC/PI staining based flow cytometry (reference value: 3.090 %)", "type": "functional"}, "[15]": {"test_system": "SMMC-7721", "assay": "Induction of cell cycle distribution in human SMMC-7721 cells assessed as accumulation of cells in G1 phase at 1.5 uM incubated for 48 hrs by PI staining based flow cytometric analysis relative to control", "type": "functional", "outline": "(§3)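 Seeding was 1×10^4 cells per well in 6-well plates with 24 h preculture, then 48 h exposure at 0, 1.5, 3 or 6 μM. Trypsinized cells were PBS-washed and fixed overnight in cold 70% ethanol. RNase A treatment ran 30 min at 37 °C, then PI 30 min in the dark at 4 °C. Flow cytometry at 488 nm; n = 3.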"}, "[16]": {"test_system": "SMMC-7721", "assay": "Induction of cell cycle distribution in human SMMC-7721 cells assessed as accumulation of cells in G1 phase at 3 uM incubated for 48 hrs by PI staining based flow cytometric analysis relative to control", "type": "functional", "outline": "as §3"}, "[17]": {"test_system": "SMMC-7721", "assay": "Induction of cell cycle distribution in human SMMC-7721 cells assessed as accumulation of cells in S phase at 1.5 uM incubated for 48 hrs by PI staining based flow cytometric analysis relative to control", "type": "functional", "outline": "as §3"}, "[18]": {"test_system": "SMMC-7721", "assay": "Induction of cell cycle distribution in human SMMC-7721 cells assessed as accumulation of cells in S phase at 3 uM incubated for 48 hrs by PI staining based flow cytometric analysis relative to control", "type": "functional", "outline": "as §3"}, "[19]": {"test_system": "SMMC-7721", "assay": "Induction of cell cycle distribution in human SMMC-7721 cells assessed as accumulation of cells in S phase at 6 uM incubated for 48 hrs by PI staining based flow cytometric analysis relative to control", "type": "functional", "outline": "as §3"}, "[20]": {"test_system": "SMMC-7721", "assay": "Induction of cell cycle distribution in human SMMC-7721 cells assessed as decreased accumulation of cells in G2 phase at 1.5 to 6 uM incubated for 48 hrs by PI staining based flow cytometric analysis", "type": "functional", "conditions": "dose 1.5-6 µM", "outline": "as §3"}, "[21]": {"test_system": "SMMC-7721", "assay": "Inhibition of glycolysis in human SMMC-7721 cells assessed as decrease in PKM2 protein expression level at 1.5 to 6 uM by western blotting analysis", "type": "functional, cell-based", "conditions": "dose 1.5-6 µM", "outline": "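Cells treated at 0, 1.5, 3 or 6 μM, lysed in RIPA, and protein measured by BCA. Semi-dry transfer to PVDF, then blocking 2 h in 5% nonfat milk at room temperature. Primary antibody overnight at 4 °C, secondary at room temperature. Chemiluminescence imaging with grayscale densitometry; n = 3.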"}, "[22]": {"molecular_target": "T1, Tubulin (Homo sapiens) (UniProt P68371+Q9H4B7+P0DPH7+P68366+Q13509+Q71U36+P04350+Q3ZCM7+P07437+P68363+Q9BQE3+Q6PEY2+Q13885+Q9BVA1+Q9BUF5)", "assay": "Inhibition of tubulin in human SMMC-7721 cells assessed as shrunk of nuclei at 1.5 to 6 uM incubated for 48 hrs by immunofluorescence assay", "type": "cell-based", "conditions": "dose 1.5-6 µM", "outline": "(§4)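 Cells grown on coverslips in 6-well plates were exposed for 48 h at 0, 1.5, 3 or 6 μM. Fixed in 4% paraformaldehyde and blocked with BSA. Probed in turn with primary antibody, Cy3-labelled goat anti-mouse IgG and DAPI. Imaged by laser scanning confocal microscopy.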"}, "[23]": {"molecular_target": "T1, Tubulin (Homo sapiens)", "assay": "Inhibition of tubulin in human SMMC-7721 cells assessed as denaturated nuclei at 1.5 to 6 uM incubated for 48 hrs by immunofluorescence assay", "type": "cell-based", "conditions": "dose 1.5-6 µM", "outline": "as §4"}, "[24]": {"molecular_target": "T1, Tubulin (Homo sapiens)", "assay": "Inhibition of tubulin in human SMMC-7721 cells assessed as ruptured nucleus at 6 uM incubated for 48 hrs by immunofluorescence assay", "type": "cell-based", "outline": "as §4"}, "[25]": {"molecular_target": "T1, Tubulin (Homo sapiens)", "assay": "Inhibition of tubulin in human SMMC-7721 cells assessed as blurred and disappearance of microtubules at 1.5 to 6 uM incubated for 48 hrs by immunofluorescence assay", "type": "cell-based", "conditions": "dose 1.5-6 µM", "outline": "as §4"}, "[26]": {"molecular_target": "T1, Tubulin (Homo sapiens)", "assay": "Inhibition of tubulin in human SMMC-7721 cells assessed as disappearance of tubulin network structure at 6 uM incubated for 48 hrs by immunofluorescence assay", "type": "cell-based", "outline": "as §4"}}, "note": "Activity calls are given as the source filed them. No cut-off for these calls is given here.", "data": [{"smiles": "COc1cc(C)ccc1C(=O)n1cc(-c2cc(=O)c3c(OC)c(OC)c(OC)cc3o2)c2ccccc21", "values": [{"measurement": "IC50", "setting": "[1]", "value": 10.5, "unit": "µM"}, {"measurement": "IC50", "setting": "[2]", "value": 4.63, "unit": "µM"}, {"measurement": "IC50", "setting": "[3]", "value": 4.96, "unit": "µM"}, {"measurement": "IC50", "setting": "[4]", "value": 3.11, "unit": "µM"}, {"measurement": "inhibition", "setting": "[5]", "value": "Dose-Dependent Effect"}, {"measurement": "inhibition", "setting": "[6]", "value": "Active"}, {"measurement": "inhibition", "setting": "[7]", "value": "Active"}, {"measurement": "viability at 1.5 µM", "setting": "[8]", "value": 84.2, "unit": "%"}, {"measurement": "Activity", "setting": "[9]", "value": 1.93, "unit": "%"}, {"measurement": "Activity", "setting": "[10]", "value": 5.97, "unit": "%"}, {"measurement": "viability at 3 µM", "setting": "[11]", "value": 74.3, "unit": "%"}, {"measurement": "Activity", "setting": "[12]", "value": 7.68, "unit": "%"}, {"measurement": "viability at 6 µM", "setting": "[13]", "value": 65.1, "unit": "%"}, {"measurement": "Activity", "setting": "[14]", "value": 24.3, "unit": "%"}, {"measurement": "Activity", "setting": "[15]", "value": 60.32, "unit": "%"}, {"measurement": "Activity", "setting": "[16]", "value": 63.29, "unit": "%"}, {"measurement": "Activity", "setting": "[17]", "value": 34.37, "unit": "%"}, {"measurement": "Activity", "setting": "[18]", "value": 14.69, "unit": "%"}, {"measurement": "Activity", "setting": "[19]", "value": 23.62, "unit": "%"}, {"measurement": "Activity", "setting": "[20]", "value": "Active"}, {"measurement": "inhibition", "setting": "[21]", "value": "Active"}, {"measurement": "inhibition", "setting": "[22]", "value": "Active"}, {"measurement": "inhibition", "setting": "[23]", "value": "Active"}, {"measurement": "inhibition", "setting": "[24]", "value": "Active"}, {"measurement": "Activity", "setting": "[25]", "value": "Active"}, {"measurement": "inhibition", "setting": "[26]", "value": "Active"}]}]}
